ChEMBL document CHEMBL1649560, “Beta-lactamase-mediated beta-lactam resistance in Campylobacter species: prevalence of Cj0299 (bla OXA-61) and evidence for a novel beta-Lactamase in C. jejuni” (2009)
In brackets after ≈: the same amount, converted by molar mass.

Experiments:
Type in all cases: functional
[1] = tested on: Campylobacter jejuni; assay: Antibacterial activity against bla gene-positive and nitrocefin reaction-positive beta-lactamase harboring Campylobacter jejuni isolate P305 by NCCLS agar doubling dilution method
Summary of the method: (§1)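 MICs by agar doubling dilution per the NCCLS (now CLSI) Campylobacter Working Group method. Isolates came from UK chicken flocks (feces, ceca or farm environment), 2000–2006. C. jejuni NCTC 11168 and C. coli NCTC 11366 served as control strains. The ampicillin resistance cutoff was 8 μg/ml; BSAC/CLSI Enterobacteriaceae guidelines were used for other agents.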

[2] = tested on: Campylobacter coli; assay: Antibacterial activity against bla-positive and beta-lactamase-weakly positive Campylobacter coli isolate P1627 by NCCLS agar doubling dilution method; summary of the method: as §1
[3] = tested on: Campylobacter jejuni; assay: Antibacterial activity against bla gene-negative and nitrocefin reaction-negative beta-lactamase harboring Campylobacter jejuni isolate P850 by NCCLS agar doubling dilution method
Summary of the method: (§2)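 MICs of β-lactams by agar doubling dilution following the NCCLS (CLSI) Campylobacter Working Group procedure, with C. jejuni NCTC 11168 and C. coli NCTC 11366 as controls. Isolates were from UK poultry flocks. β-Lactamase status was set by Cj0299 PCR (281-bp amplimer) and by a nitrocefin colour change of sonicated lysate within 5 min, or within 30 min on repeat.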

[4] = tested on: Campylobacter jejuni; assay: Antibacterial activity against bla gene-positive and nitrocefin reaction-negative beta-lactamase harboring Campylobacter jejuni NCTC 11168 by NCCLS agar doubling dilution method; summary of the method: as §2
[5] = tested on: Campylobacter coli; assay: Antibacterial activity against Campylobacter coli by NCCLS agar doubling dilution method
Summary of the method: (§3)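 MICs by agar doubling dilution following the NCCLS (CLSI) Campylobacter Working Group procedure, applied to ampicillin- and amoxicillin-resistant isolates from UK chicken flocks (2000–2006). C. jejuni NCTC 11168 and C. coli NCTC 11366 served as control strains. Resistance was called at an ampicillin cutoff of 8 μg/ml. Other agents were judged against Enterobacteriaceae guidelines (BSAC, CLSI).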

[6] = tested on: Campylobacter jejuni; assay: Antibacterial activity against bla gene-positive and nitrocefin reaction-negative beta-lactamase harboring Campylobacter jejuni isolate P1699 by NCCLS agar doubling dilution method; summary of the method: as §2
[7] = tested on: Campylobacter jejuni; assay: Antibacterial activity against bla gene-negative and nitrocefin reaction-negative beta-lactamase harboring Campylobacter jejuni isolate P1962 by NCCLS agar doubling dilution method; summary of the method: as §2
[8] = tested on: Campylobacter jejuni; assay: Antibacterial activity against bla gene-positive and nitrocefin reaction-positive beta-lactamase harboring Campylobacter jejuni isolate P1730 by NCCLS agar doubling dilution method; summary of the method: as §1
[9] = tested on: Campylobacter jejuni; assay: Antibacterial activity against bla gene-negative and nitrocefin reaction-positive beta-lactamase harboring Campylobacter jejuni isolate P854 by NCCLS agar doubling dilution method; summary of the method: as §2
[10] = tested on: Campylobacter jejuni; assay: Antibacterial activity against Campylobacter jejuni isolate P338 harboring blaOXA-61::cat gene by NCCLS agar doubling dilution method
Summary of the method: (§4)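 Agar doubling dilution MICs (NCCLS/CLSI Campylobacter Working Group method) against Cj0299-inactivated mutants. Mutants were made by transforming the C. jejuni isolate with pCI and selecting on Mueller-Hinton agar with 10 μg/ml chloramphenicol for 3–5 days. Chromosomal insertion was confirmed by PCR with Cj0299 and cat primers.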

[11] = tested on: Campylobacter jejuni; assay: Antibacterial activity against bla gene-positive and nitrocefin reaction-positive beta-lactamase harboring Campylobacter jejuni isolate P338 by NCCLS agar doubling dilution method; summary of the method: as §1
[12] = tested on: Campylobacter jejuni; assay: Antibacterial activity against bla gene-positive and nitrocefin reaction-positive beta-lactamase harboring Campylobacter jejuni isolate P286 by NCCLS agar doubling dilution method; summary of the method: as §1
[13] = tested on: Campylobacter jejuni; assay: Antibacterial activity against bla gene-positive and nitrocefin reaction-positive beta-lactamase harboring Campylobacter jejuni isolate P1618 by NCCLS agar doubling dilution method; summary of the method: as §2
[14] = tested on: Campylobacter coli; assay: Antibacterial activity against bla gene-positive and nitrocefin reaction-positive beta-lactamase harboring Campylobacter coli isolate P321 by NCCLS agar doubling dilution method; summary of the method: as §2
[15] = tested on: Campylobacter coli; assay: Antibacterial activity against bla gene-positive and nitrocefin reaction-positive beta-lactamase harboring Campylobacter coli isolate P1826 by NCCLS agar doubling dilution method; summary of the method: as §2
[16] = tested on: Campylobacter jejuni; assay: Antibacterial activity against Campylobacter jejuni by NCCLS agar doubling dilution method; summary of the method: as §3
[17] = tested on: Campylobacter jejuni; assay: Antibacterial activity against bla gene-negative and nitrocefin reaction-positive beta-lactamase harboring Campylobacter jejuni isolate P843 by NCCLS agar doubling dilution method; summary of the method: as §2
[18] = tested on: Campylobacter jejuni; assay: Antibacterial activity against bla gene-positive and nitrocefin reaction-negative beta-lactamase harboring Campylobacter jejuni isolate P1698 by NCCLS agar doubling dilution method; summary of the method: as §2
[19] = tested on: Campylobacter jejuni; assay: Antibacterial activity against bla gene-positive and nitrocefin reaction-positive beta-lactamase harboring Campylobacter jejuni isolate P316 by NCCLS agar doubling dilution method; summary of the method: as §1
[20] = tested on: Campylobacter jejuni; assay: Antibacterial activity against Campylobacter jejuni isolate P270 harboring blaOXA-61::cat gene by NCCLS agar doubling dilution method
[21] = tested on: Campylobacter jejuni; assay: Antibacterial activity against bla gene-negative and nitrocefin reaction-negative beta-lactamase harboring Campylobacter jejuni isolate P835 by NCCLS agar doubling dilution method; summary of the method: as §2
[22] = tested on: Campylobacter jejuni; assay: Antibacterial activity against Campylobacter jejuni isolate P1093 harboring blaOXA-61::cat gene by NCCLS agar doubling dilution method; summary of the method: as §4
[23] = tested on: Campylobacter jejuni; assay: Antibacterial activity against bla gene-positive and nitrocefin reaction-positive beta-lactamase harboring Campylobacter jejuni isolate P1650 by NCCLS agar doubling dilution method; summary of the method: as §2
[24] = tested on: Campylobacter jejuni; assay: Antibacterial activity against bla gene-positive and nitrocefin reaction-positive beta-lactamase harboring Campylobacter jejuni isolate P285 by NCCLS agar doubling dilution method; summary of the method: as §1
[25] = tested on: Campylobacter jejuni; assay: Antibacterial activity against bla gene-positive and nitrocefin reaction-positive beta-lactamase harboring Campylobacter jejuni isolate P1093 by NCCLS agar doubling dilution method; summary of the method: as §2
[26] = tested on: Campylobacter jejuni; assay: Antibacterial activity against bla gene-positive and nitrocefin reaction-positive beta-lactamase harboring Campylobacter jejuni isolate P790 by NCCLS agar doubling dilution method; summary of the method: as §1

Structure (SMILES) | MIC [1] [mg/L] | MIC [2] [mg/L] | MIC [3] [mg/L] | MIC [4] [mg/L] | MIC50 [5] [mg/L] | MIC90 [5] [mg/L] | MIC [6] [mg/L] | MIC [7] [mg/L] | MIC [8] [mg/L] | MIC [9] [mg/L] | MIC [11] [mg/L] | MIC [12] [mg/L] | MIC [13] [mg/L] | MIC [14] [mg/L] | MIC50 [16] [mg/L] | MIC90 [16] [mg/L] | MIC [17] [mg/L] | MIC [18] [mg/L] | MIC [19] [mg/L] | MIC [21] [mg/L] | also measured
CO[C@@]1(NC(=O)Cc2cccs2)C(=O)N2C(C(=O)O)=C(COC(N)=O)CS[C@@H]21 [CEFOXITIN] | 128 (≈ 299 µM) | 64 (≈ 150 µM) | 256 (≈ 599 µM) | 32 (≈ 74.9 µM) | 128 (≈ 299 µM) | > 256 | 128 (≈ 299 µM) | 256 (≈ 599 µM) | 256 (≈ 599 µM) | 128 (≈ 299 µM) | 512 (≈ 1200 µM) | 256 (≈ 599 µM) | 256 (≈ 599 µM) | 64 (≈ 150 µM) | 128 (≈ 299 µM) | 256 (≈ 599 µM) | 256 (≈ 599 µM) | 128 (≈ 299 µM) | 128 (≈ 299 µM) | 256 (≈ 599 µM) | MIC [10]: 512 mg/L (≈ 1200 µM); MIC [15]: 128 mg/L (≈ 299 µM); MIC [20]: 32 mg/L (≈ 74.9 µM); MIC [22]: 128 mg/L (≈ 299 µM); MIC [23]: 128 mg/L (≈ 299 µM); MIC [24]: 256 mg/L (≈ 599 µM); MIC [25]: 128 mg/L (≈ 299 µM); MIC [26]: 64 mg/L (≈ 150 µM)
CC1(C)S[C@@H]2[C@H](NC(=O)Cc3ccccc3)C(=O)N2[C@H]1C(=O)O [PENICILLIN G] | 128 (≈ 383 µM) | 8 (≈ 23.9 µM) | 64 (≈ 191 µM) | 8 (≈ 23.9 µM) | 128 (≈ 383 µM) | 128 (≈ 383 µM) | < 8 | 8 (≈ 23.9 µM) | 64 (≈ 191 µM) | 256 (≈ 766 µM) | 128 (≈ 383 µM) | 128 (≈ 383 µM) | 64 (≈ 191 µM) | 64 (≈ 191 µM) | 64 (≈ 191 µM) | 256 (≈ 766 µM) | 64 (≈ 191 µM) | < 8 | 128 (≈ 383 µM) | 4 (≈ 12 µM) | MIC [10]: 16 mg/L (≈ 47.8 µM); MIC [15]: 128 mg/L (≈ 383 µM); MIC [20]: 2 mg/L (≈ 5.98 µM); MIC [22]: 8 mg/L (≈ 23.9 µM); MIC [23]: 64 mg/L (≈ 191 µM); MIC [24]: 128 mg/L (≈ 383 µM); MIC [25]: 256 mg/L (≈ 766 µM); MIC [26]: 128 mg/L (≈ 383 µM)
C[C@H]1[C@H](NC(=O)/C(=N\OC(C)(C)C(=O)O)c2csc(N)n2)C(=O)N1S(=O)(=O)O [AZTREONAM] | > 128 | > 128 | > 32 | 64 (≈ 147 µM) | 64 (≈ 147 µM) | > 128 | < 1 | 4 (≈ 9.19 µM) | 32 (≈ 73.5 µM) | 4 (≈ 9.19 µM) | 128 (≈ 294 µM) | > 128 | 64 (≈ 147 µM) | > 128 | 64 (≈ 147 µM) | > 128 | > 128 | 128 (≈ 294 µM) | > 128 | 128 (≈ 294 µM) | MIC [15]: 32 mg/L (≈ 73.5 µM); MIC [23]: 128 mg/L (≈ 294 µM); MIC [24]: > 128 mg/L; MIC [26]: > 128 mg/L
CC1(C)S[C@@H]2[C@H](NC(=O)[C@H](C(=O)O)c3ccsc3)C(=O)N2[C@H]1C(=O)O [TICARCILLIN] | 128 (≈ 333 µM) | 64 (≈ 166 µM) | 128 (≈ 333 µM) | 2 (≈ 5.2 µM) | 64 (≈ 166 µM) | 128 (≈ 333 µM) | 128 (≈ 333 µM) | < 4 | 32 (≈ 83.2 µM) | 128 (≈ 333 µM) | 64 (≈ 166 µM) | 64 (≈ 166 µM) | 64 (≈ 166 µM) | 64 (≈ 166 µM) | 64 (≈ 166 µM) | 128 (≈ 333 µM) | 128 (≈ 333 µM) | 64 (≈ 166 µM) | 64 (≈ 166 µM) | 4 (≈ 10.4 µM) | MIC [10]: 4 mg/L (≈ 10.4 µM); MIC [20]: 2 mg/L (≈ 5.2 µM); MIC [22]: 8 mg/L (≈ 20.8 µM); MIC [23]: 64 mg/L (≈ 166 µM); MIC [24]: 64 mg/L (≈ 166 µM); MIC [25]: 32 mg/L (≈ 83.2 µM); MIC [26]: 128 mg/L (≈ 333 µM)
CC1(C)S[C@@H]2[C@H](NC(=O)[C@H](N)c3ccc(O)cc3)C(=O)N2[C@H]1C(=O)O [AMOXICILLIN] | 64 (≈ 175 µM) | 8 (≈ 21.9 µM) | 1 (≈ 2.74 µM) | 4 (≈ 10.9 µM) | 128 (≈ 350 µM) | > 128 | 64 (≈ 175 µM) | 2 (≈ 5.47 µM) | 64 (≈ 175 µM) | 128 (≈ 350 µM) | 64 (≈ 175 µM) | 64 (≈ 175 µM) | 64 (≈ 175 µM) | 64 (≈ 175 µM) | 64 (≈ 175 µM) | 128 (≈ 350 µM) | 64 (≈ 175 µM) | 128 (≈ 350 µM) | 32 (≈ 87.6 µM) | 0.25 (≈ 0.684 µM) | MIC [15]: 128 mg/L (≈ 350 µM); MIC [23]: 64 mg/L (≈ 175 µM); MIC [24]: 64 mg/L (≈ 175 µM); MIC [25]: 64 mg/L (≈ 175 µM); MIC [26]: 64 mg/L (≈ 175 µM)
Cn1nnnc1SCC1=C(C(=O)O)N2C(=O)[C@@H](NC(=O)[C@H](O)c3ccccc3)[C@H]2SC1 [CEFAMANDOLE] | – | – | – | – | > 256 | > 256 | – | – | – | – | – | – | – | – | > 256 | > 256 | – | – | – | – | –
CC(=O)OCC1=C(C(=O)O)N2C(=O)[C@@H](NC(=O)Cc3cccs3)[C@H]2SC1 [CEPHALOTHIN] | – | – | – | – | 256 (≈ 646 µM) | > 256 | – | – | – | – | – | – | – | – | > 256 | > 256 | – | – | – | – | –
